Results on 17 compounds are retold here after ChEMBL document CHEMBL1140935, “Potent and selective inhibitors of breast cancer resistance protein (ABCG2) derived from the p-glycoprotein (ABCB1) modulator tariquidar” (J Med Chem, 2009).

Series [1] has as its target T1, ATP-binding cassette sub-family C member 2 (Homo sapiens, UniProt Q92887). The series can be described thus: Inhibition of ABCC2 overexpressed in MDCK cells […] by flow cytometric-based chloromethylfluorescein-diacetate accumulation assay. Type of series: cell-based. (In general: Flow cytometry measures light scatter and fluorescence of single cells or particles in a stream.)

Series [2] deals with T2, ABCB1 (Homo sapiens, UniProt P08183). Kind of series: (§1) Inhibition of ABCB1 overexpressed in human KBv1 cells at 10 uM by flow cytometric-based calcein-AM efflux assay. Particulars: KBv1 cells overexpressing ABCB1, probe calcein-AM. In kind it is cell-based. A digest of the protocol:
(§2)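 Done on KBv1 cells (ABCB1-overexpressing KB subclone), maintained in DMEM with 10% FCS and 270 ng/mL vinblastine. Intracellular calcein fluorescence from calcein-AM was measured by flow cytometry in the presence of test compound.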

The subject of series [3] is MCF7. Kind of series: Cytotoxicity against ABCG2 positive topotecan-resistant human MCF7 cells up to 500 uM by chemosensitivity assay. In kind it is functional, cell-based. Summed up:
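MCF-7/Topo cells (ABCG2-overexpressing, kept in EMEM with 5% FCS and 0.55 µM topotecan) were seeded into 96-well plates and grown 2-3 days. Test compound alone was then given under permanent exposure, against vehicle, with 16 wells per concentration. Cells were fixed with glutardialdehyde at various times and stained with crystal violet. A578 was read and corrected T/C% calculated.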

The test system of series [4] is MCF7. Kind of series: Potentiation of ABCG2 positive topotecan-induced cytotoxicity in topotecan-resistant human MCF7 cells at 100 nM by chemosensitivity assay.
Series [5] deals with T3, ATP-dependent translocase ABCB1 (Homo sapiens, UniProt P08183). The series is described as §1. Particulars: kbv1, 10 µM. Type of series: cell-based. Summed up:
as §2

Series [6] deals with T4, Broad substrate specificity ATP-binding cassette transporter ABCG2 (Homo sapiens, UniProt Q9UNQ0).
T4 sequence (Q9UNQ0 whole entry): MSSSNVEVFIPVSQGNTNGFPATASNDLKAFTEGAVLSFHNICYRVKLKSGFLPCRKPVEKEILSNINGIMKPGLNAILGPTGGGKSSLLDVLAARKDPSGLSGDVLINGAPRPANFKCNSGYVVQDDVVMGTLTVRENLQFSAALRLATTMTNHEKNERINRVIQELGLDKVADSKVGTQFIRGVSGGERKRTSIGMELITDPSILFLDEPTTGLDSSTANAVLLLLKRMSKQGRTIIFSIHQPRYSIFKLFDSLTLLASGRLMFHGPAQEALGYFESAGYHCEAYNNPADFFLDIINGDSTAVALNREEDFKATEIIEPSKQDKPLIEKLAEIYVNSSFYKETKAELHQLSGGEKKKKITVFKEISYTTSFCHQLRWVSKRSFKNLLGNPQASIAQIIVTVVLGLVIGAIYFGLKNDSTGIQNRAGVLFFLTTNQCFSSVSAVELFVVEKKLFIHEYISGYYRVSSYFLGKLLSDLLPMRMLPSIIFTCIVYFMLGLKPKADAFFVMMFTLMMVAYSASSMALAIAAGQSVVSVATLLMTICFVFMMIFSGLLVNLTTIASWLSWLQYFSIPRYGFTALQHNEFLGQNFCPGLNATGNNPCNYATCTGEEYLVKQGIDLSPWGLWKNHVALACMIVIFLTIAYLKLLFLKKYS
Kind of series: Inhibition of ABCG2 over-expressed in human MCF7/Topo cells at 7 to 10 uM by flow cytometric-based mitoxantrone efflux assay relative to fumitremorgin C. Type of series: cell-based. Summed up: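 MCF-7/Topo cells, 1 × 10^6/mL, loaded 30 min at 37 °C with 20 µM mitoxantrone plus compound, then 1 h efflux in drug-free medium; flow cytometry. Maximal inhibition = effect at highest tested concentration (7 or 10 µM) relative to 10 µM fumitremorgin C (100%, ice-kept sample); geometric mean fluorescence.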

The target of series [7] is T4, Broad substrate specificity ATP-binding cassette transporter ABCG2. The series can be described thus: Inhibition of ABCG2 overexpressed in human MCF7/Topo cells by flow cytometric-based mitoxantrone efflux assay. Type of series: cell-based. Summed up:
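MCF-7/Topo cells, 1 × 10^6/mL, incubated 30 min at 37 °C/5% CO2 with 20 µM mitoxantrone and graded modulator; washed, 1 h efflux in drug-free medium at 37 °C, PBS resuspension, flow cytometry.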

Series [8] concerns the target T3, ATP-dependent translocase ABCB1. The series can be described thus: Inhibition of ABCB1 overexpressed in human KBv1 cells by flow cytometric-based calcein-AM efflux assay. Type of series: cell-based.
Series [9] addresses T2, ABCB1. Kind of series: Inhibition of ABCB1 overexpressed in human KBv1 cells at 100 uM by flow cytometric-based calcein-AM efflux assay. In kind it is cell-based. Particulars: KBv1 cells overexpressing ABCB1, probe calcein-AM. Summed up: as §2
In series [10] the target is T1, ATP-binding cassette sub-family C member 2. The series can be described thus: Inhibition of ABCC2 overexpressed in MDCK cells […] up to 50 uM by flow cytometric-based chloromethylfluorescein-diacetate accumulation assay. Type of series: cell-based. Particulars: dog.
The subject of series [11] is MCF7. Kind of series: Cytotoxicity against ABCG2 positive topotecan-resistant human MCF7 cells up to 100 nM by chemosensitivity assay.
A short description of series [12]: Cytotoxicity against ABCG2 negative human U373MG cells by chemosensitivity assay. In kind it is ADME, cell-based. Particulars: u-373mg atcc. Summed up:
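Proliferating ABCG2/ABCB1-nonexpressing U-373 MG glioblastoma cells (EMEM, 5% FCS, 37 °C, 5% CO2) seeded in 96-well plates, medium replaced after 2-3 days with drug or vehicle (1000-fold feed solutions); 16 wells per concentration. Cells fixed with glutardialdehyde at various times, stained with crystal violet, absorbance 578 nm; corrected T/C and cytocidal effect calculated.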

The source made the active and inactive calls. The calls are words filed in the database; no cut-off is given here.

T2 sequence (P08183 whole entry): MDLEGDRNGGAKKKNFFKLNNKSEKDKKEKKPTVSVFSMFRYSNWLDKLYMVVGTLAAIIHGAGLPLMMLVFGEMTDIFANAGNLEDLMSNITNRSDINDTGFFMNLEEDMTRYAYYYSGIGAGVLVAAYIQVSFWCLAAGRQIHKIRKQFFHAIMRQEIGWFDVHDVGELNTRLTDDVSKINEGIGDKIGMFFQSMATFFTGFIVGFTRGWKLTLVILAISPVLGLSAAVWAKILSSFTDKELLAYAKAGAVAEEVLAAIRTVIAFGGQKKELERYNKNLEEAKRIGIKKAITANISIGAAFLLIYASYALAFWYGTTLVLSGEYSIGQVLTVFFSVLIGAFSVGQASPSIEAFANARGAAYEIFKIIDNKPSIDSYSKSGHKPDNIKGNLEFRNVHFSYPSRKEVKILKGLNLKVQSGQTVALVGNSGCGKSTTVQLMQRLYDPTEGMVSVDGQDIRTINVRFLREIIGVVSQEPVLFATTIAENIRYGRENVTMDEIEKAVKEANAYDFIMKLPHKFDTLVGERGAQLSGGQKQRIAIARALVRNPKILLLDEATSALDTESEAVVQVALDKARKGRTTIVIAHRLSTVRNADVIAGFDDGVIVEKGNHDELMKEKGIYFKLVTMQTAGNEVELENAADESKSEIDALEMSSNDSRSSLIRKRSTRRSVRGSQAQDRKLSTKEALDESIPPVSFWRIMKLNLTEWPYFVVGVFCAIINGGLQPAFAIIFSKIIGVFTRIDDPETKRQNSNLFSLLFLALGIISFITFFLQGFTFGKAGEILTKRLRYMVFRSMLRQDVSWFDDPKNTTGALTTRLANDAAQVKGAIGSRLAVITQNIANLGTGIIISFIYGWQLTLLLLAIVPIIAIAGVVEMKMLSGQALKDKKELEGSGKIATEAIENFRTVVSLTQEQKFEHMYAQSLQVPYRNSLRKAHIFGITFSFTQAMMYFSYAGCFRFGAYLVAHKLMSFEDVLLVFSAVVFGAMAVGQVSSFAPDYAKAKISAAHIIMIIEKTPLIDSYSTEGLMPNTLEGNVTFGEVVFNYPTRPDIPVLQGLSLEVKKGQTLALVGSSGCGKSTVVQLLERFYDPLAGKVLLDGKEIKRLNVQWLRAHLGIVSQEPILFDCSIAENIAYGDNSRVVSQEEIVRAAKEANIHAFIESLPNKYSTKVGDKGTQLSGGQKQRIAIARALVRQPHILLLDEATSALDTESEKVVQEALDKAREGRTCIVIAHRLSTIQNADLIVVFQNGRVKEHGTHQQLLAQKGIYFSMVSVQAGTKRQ
T3 sequence (P08183 whole entry): as above
T1 sequence (Q92887 whole entry): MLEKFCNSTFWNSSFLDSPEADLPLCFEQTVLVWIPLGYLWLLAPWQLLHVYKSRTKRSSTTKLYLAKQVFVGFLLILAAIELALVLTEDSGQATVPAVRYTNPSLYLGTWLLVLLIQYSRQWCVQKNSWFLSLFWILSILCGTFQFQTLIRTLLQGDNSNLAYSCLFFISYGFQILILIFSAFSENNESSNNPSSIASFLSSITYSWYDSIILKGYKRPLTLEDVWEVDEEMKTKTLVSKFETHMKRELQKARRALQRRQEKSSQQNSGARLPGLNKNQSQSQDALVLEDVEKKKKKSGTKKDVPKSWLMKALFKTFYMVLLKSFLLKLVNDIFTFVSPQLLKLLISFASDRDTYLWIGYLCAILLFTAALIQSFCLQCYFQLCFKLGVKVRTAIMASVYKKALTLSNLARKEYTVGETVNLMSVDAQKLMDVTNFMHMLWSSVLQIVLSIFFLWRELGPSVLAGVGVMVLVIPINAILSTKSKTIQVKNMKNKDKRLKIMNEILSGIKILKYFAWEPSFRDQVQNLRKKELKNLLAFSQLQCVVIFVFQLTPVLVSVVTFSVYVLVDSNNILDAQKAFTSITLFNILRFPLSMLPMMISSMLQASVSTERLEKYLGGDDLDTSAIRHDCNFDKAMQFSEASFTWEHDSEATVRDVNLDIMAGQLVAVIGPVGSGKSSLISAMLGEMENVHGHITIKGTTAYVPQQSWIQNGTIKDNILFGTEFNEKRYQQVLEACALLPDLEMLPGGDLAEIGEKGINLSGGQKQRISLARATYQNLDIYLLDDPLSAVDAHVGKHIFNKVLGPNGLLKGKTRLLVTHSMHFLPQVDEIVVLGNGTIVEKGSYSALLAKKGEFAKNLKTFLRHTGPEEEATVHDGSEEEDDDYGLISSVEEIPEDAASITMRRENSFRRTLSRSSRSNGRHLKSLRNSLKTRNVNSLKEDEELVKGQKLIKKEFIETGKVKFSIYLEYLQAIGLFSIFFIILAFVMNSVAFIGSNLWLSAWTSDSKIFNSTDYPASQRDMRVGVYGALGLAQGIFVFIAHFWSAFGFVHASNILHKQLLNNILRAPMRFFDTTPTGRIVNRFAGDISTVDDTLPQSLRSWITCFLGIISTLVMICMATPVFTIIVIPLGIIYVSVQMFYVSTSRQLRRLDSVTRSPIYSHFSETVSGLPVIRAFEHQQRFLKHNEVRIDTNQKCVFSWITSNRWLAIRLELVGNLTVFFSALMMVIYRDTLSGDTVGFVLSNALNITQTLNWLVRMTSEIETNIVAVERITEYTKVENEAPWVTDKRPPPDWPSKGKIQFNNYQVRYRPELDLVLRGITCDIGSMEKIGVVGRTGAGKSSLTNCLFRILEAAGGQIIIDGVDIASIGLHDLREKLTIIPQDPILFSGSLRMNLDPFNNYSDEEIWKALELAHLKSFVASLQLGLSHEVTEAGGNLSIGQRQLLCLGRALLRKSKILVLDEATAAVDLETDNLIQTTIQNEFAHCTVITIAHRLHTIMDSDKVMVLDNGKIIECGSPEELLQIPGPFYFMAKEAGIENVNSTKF

As a reminder, the IC50 is the concentration needed to halve the response being measured. As usually defined, the inhibition is how much of the control response was suppressed. Compound `COc1ccc2c3c([nH]c2c1)[C@H](CC(C)C)N1C(=O)[C@H](CCC(=O)OC(C)(C)C)NC(=O)[C@@H]1C3` came in with an IC50 in series [1] of over 50000 nM. In series [2], the inhibition at 10 µM is 1.6%. Moreover, the result in series [3] and in series [4] was Active.
For `COC(=O)c1ccc(C(=O)Nc2ccc(CCN3CCc4cc(OC)c(OC)cc4C3)cc2)cc1NC(=O)c1ccc2ncccc2c1`, the Activity result in series [5] is given as “Not Active”. Further, in series [6], the “inhibition (INH)” value was found to be 25%. The IC50 in [7] came out at 179 nM.
`COC(=O)c1ccc(C(=O)Nc2ccc(CCN3CCc4cc(OC)c(OC)cc4C3)cc2)cc1NC(=O)c1cccnc1`: the IC50 is over 14000 nM in series [8], over 20000 nM in series [1] and 1020 nM in series [7]. Further, the “inhibition (INH)” value in series [6] amounted to 47%.
`COc1ccc2c3c([nH]c2c1)[C@H](C=C(C)C)N1C(=O)[C@@H]2CCCN2C(=O)[C@@H]1C3` [FUMITREMORGIN]: the inhibition at 10 µM in series [2] is 0.8%. Besides, the “inhibition (INH)” value in series [6] worked out at 100%. Besides, the inhibition at 100 µM in series [9] was 22%. The compound further returned an IC50 in series [7] of over 11000 nM. The Activity result in series [10] is listed as “Not Active”.
For the compound `COc1cc(NC(=O)c2cnc3ccccc3c2)cc(C(=O)Nc2ccc(CCN3CCc4cc(OC)c(OC)cc4C3)cc2)c1`, the IC50 in [8] is over 15000 nM; in [7], 977 nM. Also, the “inhibition (INH)” value in [6] came out at 43%. The Activity entry in series [10] was “Not Active”.
As for `COc1cc2c(cc1OC)CN(CCc1ccc(NC(=O)c3ccc(C)c(NC(=O)c4cnc5ccccc5c4)c3)cc1)CC2`, the IC50 in series [8] is over 15000 nM; in [1] it was over 50000 nM; in [7], 1990 nM. For the same compound, in [6], the “inhibition (INH)” value came to 52%.
With `COC(=O)c1ccc(C(=O)Nc2ccc(CCN3CCc4cc(OC)c(OC)cc4C3)cc2)cc1NC(=O)c1cnc2ccccc2n1`, the IC50 was over 34000 nM in [8] and 183 nM in series [7]. For the same compound, in series [6], the “inhibition (INH)” value is 55%.
Consider `COc1cc2c(cc1OC)CN(CCc1ccc(NC(=O)c3cc(NC(=O)c4cnc5ccccc5c4)c(OC)c(OC)c3)cc1)CC2`, for which the values for the IC50 in [8] and in series [7] were over 17000 nM and 858 nM, respectively. In series [6], the “inhibition (INH)” value worked out at 36%. The Activity result in series [10] is reported as “Not Active”.
Take `COc1cc2c(cc1OC)CN(CCc1ccc(NC(=O)c3cccc4c(=O)c5cccc(OC)c5[nH]c34)cc1)CC2`: in series [6], the “inhibition (INH)” value amounted to 46%. Further, in series [10], the Activity entry is listed as “Not Active”.
As to `COc1cc2c(cc1OC)CN(CCc1ccc(NC(=O)c3cc(OC)c(OC)cc3NC(=O)c3cnc4ccccc4c3)cc1)CC2`, in series [6], the “inhibition (INH)” value stood at 39%. In series [7], this compound came in with an IC50 of 916 nM. Besides, the Activity result in series [10] is reported as “Not Active”.
`COC(=O)c1ccc(C(=O)Nc2ccc(CCN3CCc4cc(OC)c(OC)cc4C3)cc2)cc1NC(=O)c1ccc2ccccc2n1`: the results for the IC50 in [8], in [1] and in [7] were over 29000 nM, over 20000 nM and 60 nM, respectively. Besides, the “inhibition (INH)” value in series [6] is given as 56%. Further, the result in [4] was Active.
As to `CCCCC/C=C\C\C=C/C=C/C=C/[C@@H](SC[C@@H](NC(=O)CC[C@H](N)C(=O)O)C(=O)NCC(=O)O)[C@@H](O)CCCC(=O)O` [LEUKOTRIEN C4], the IC50 in series [1] was under 150 nM.
For the compound `CN(C)C(=O)CCSC(SCCC(=O)O)c1cccc(/C=C/c2ccc3ccc(Cl)cc3n2)c1` (stereo unspecified) [MK-571], the IC50 in series [1] is over 1000 nM.
For the compound `COC(=O)c1ccc(C(=O)Nc2ccc(CCN3CCc4cc(OC)c(OC)cc4C3)cc2)cc1NC(=O)c1cnccn1`, the IC50 in [8] is over 20000 nM; in series [1], over 50000 nM; in series [7], 632 nM. Besides, the “inhibition (INH)” value in series [6] worked out at 38%.
For `COC(=O)c1ccc(C(=O)Nc2ccc(CCN3CCc4cc(OC)c(OC)cc4C3)cc2)cc1NC(=O)c1cnc2ccccc2c1`, the values for the IC50 in series [8] and in [7] were 9450 nM and 119 nM, respectively. In addition, the “inhibition (INH)” value in series [6] is 41%. Moreover, in [11], the outcome was Active. The Activity result in [12] is “Toxic”; in series [10] it was “Not Active”.
In the case of `COC(=O)c1ccc(C(=O)Nc2ccc(CCN3CCc4cc(OC)c(OC)cc4C3)cc2)cc1NC(=O)c1cnc(C)cn1`, the IC50 in series [8] was over 57000 nM; in series [1] it was over 20000 nM; in series [7] it was 552 nM. The “inhibition (INH)” value in series [6] is given as 44%.
In the case of `COc1ccc(C(=O)Nc2ccc(CCN3CCc4cc(OC)c(OC)cc4C3)cc2)cc1NC(=O)c1cnc2ccccc2c1`, the IC50 in [8] is over 6000 nM; in series [7], 317 nM. Besides, the “inhibition (INH)” value in series [6] is listed as 63%. Moreover, the Activity result in [10] is reported as “Not Active”.
